Type in all cases: functional
Assay [1] relates to Staphylococcus aureus. The experiment in a line: In vitro antibacterial activity against gram-positive Staphylococcus aureus NCTC 10649M. In outline:
(§1)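 Agar dilution MIC determination following the National Committee for Clinical Laboratory Standards recommendations.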

Assay [2] deals with Escherichia coli. The assay is described as follows: In vitro antibacterial activity against gram negative Escherichia coli KNK 437. In outline: as §1
The subject of assay [3] is Burkholderia cepacia. The assay is described as follows: In vitro antibacterial activity against gram negative Pseudomonas cepacia 2961. In a few lines:
as §1

The subject of assay [4] is Streptococcus pyogenes. The experiment in a line: In vitro antibacterial activity against gram positive Streptococcus pyogenes 930. In outline:
as §1

The subject of assay [5] is Enterococcus faecium. The assay is described as follows: In vitro antibacterial activity against gram-positive Enterococcus faecium ATCC 8043. In outline:
as §1

In assay [6] the test system is Pseudomonas aeruginosa. The assay is described as follows: In vitro antibacterial activity against Gram-negative Pseudomonas aeruginosa 5007. In outline:
as §1

For assay [7], the system named is Staphylococcus aureus. The assay is described as follows: In vitro antibacterial activity against gram-positive Staphylococcus aureus 1775. In outline:
as §1

Assay [8] has as its system Pseudomonas aeruginosa. The experiment in a line: In vitro antibacterial activity against gram negative P. aeruginosa DPHP 5263. In a few lines:
as §1

Where [9] appears, read: Staphylococcus aureus, NCTC 10649, read-out: MIC.
[10] abbreviates: Escherichia coli, read-out: MIC.
Setting [11] is: Burkholderia cepacia, read-out: MIC.
The mark [12] stands for this setting: Streptococcus pyogenes, read-out: MIC.
The mark [13] stands for this setting: Enterococcus faecium, ATCC 8043, read-out: MIC.
The mark [14] stands for this setting: Pseudomonas aeruginosa, read-out: MIC.
Setting [15] is: Staphylococcus aureus, read-out: MIC.
The mark [16] stands for this setting: Pseudomonas aeruginosa, DPHP 5263, read-out: MIC.

≈ marks a conversion by molar mass, not a printed value.

What is called MIC is the lowest concentration that inhibits growth of the organism.

With `Cc1c(N2CCCN2C)c(F)cn2c(=O)c(C(=O)O)cc(C3CC3)c12`, the MIC in assay [1] (setting [9]) was found to be 0.02 µg/mL (≈ 0.0579 µM); in assay [2] (setting [10]) it was 3.1 µg/mL (≈ 8.98 µM); in assay [3] (setting [11]) it was 1.56 µg/mL (≈ 4.52 µM); in assay [4] (setting [12]) it was 0.39 µg/mL (≈ 1.13 µM); in assay [5] (setting [13]), 0.39 µg/mL (≈ 1.13 µM); in assay [6] (setting [14]) it was 3.1 µg/mL (≈ 8.98 µM). Moreover, the values for the MIC in assay [7] (setting [15]) and in assay [8] (setting [16]) were 3.1 µg/mL (≈ 8.98 µM) and over 100 µg/mL, respectively.
With `CN[C@H]1CCN(c2c(F)cn3c(=O)c(C(=O)O)cc(C4CC4)c3c2C)C1`, the MIC in assay [1] (setting [9]) worked out at 0.02 µg/mL (≈ 0.0556 µM); in assay [2] (setting [10]), 0.05 µg/mL (≈ 0.139 µM); in assay [3] (setting [11]), 1.56 µg/mL (≈ 4.34 µM); in assay [4] (setting [12]), 0.05 µg/mL (≈ 0.139 µM); in assay [5] (setting [13]), 0.1 µg/mL (≈ 0.278 µM); in assay [6] (setting [14]) it was 0.2 µg/mL (≈ 0.556 µM). Also, the minimum inhibitory concentration (MIC) in assay [7] (setting [15]) stood at 1.56 µg/mL (≈ 4.34 µM).
As to `Cc1c(N2CC[C@@H]3CCNC[C@@H]32)c(F)cn2c(=O)c(C(=O)O)cc(C3CC3)c12`, the MIC in assay [1] (setting [9]) came to 0.05 µg/mL (≈ 0.13 µM); in assay [2] (setting [10]) it was 0.39 µg/mL (≈ 1.01 µM); in assay [3] (setting [11]), 3.1 µg/mL (≈ 8.04 µM); in assay [5] (setting [13]), 0.2 µg/mL (≈ 0.519 µM); in assay [6] (setting [14]) it was 0.78 µg/mL (≈ 2.02 µM); in assay [7] (setting [15]), 6.2 µg/mL (≈ 16.1 µM). The MIC in assay [8] (setting [16]) was 6.2 µg/mL (≈ 16.1 µM).
In the case of `Cc1c(N2CC[C@H](C)[C@H](N)C2)c(F)cn2c(=O)c(C(=O)O)cc(C3CC3)c12` (stereo in doubt), the MIC is 0.05 µg/mL (≈ 0.134 µM) in assay [1]; 0.2 µg/mL (≈ 0.536 µM) in assay [2]; 1.56 µg/mL (≈ 4.18 µM) in assay [3]; 0.1 µg/mL (≈ 0.268 µM) in assay [4]; 0.2 µg/mL (≈ 0.536 µM) in assay [5]; 0.78 µg/mL (≈ 2.09 µM) in assay [6]. In assay [7], the MIC came out at 1.56 µg/mL (≈ 4.18 µM).
On to `Cc1c(N2C[C@@H]3COC[C@]3(CN)C2)c(F)cn2c(=O)c(C(=O)O)cc(C3CC3)c12`, for which the minimal inhibitory concentration (MIC) turned out to be 0.01 µg/mL (≈ 0.0249 µM) in assay [1] (setting [9]); 0.1 µg/mL (≈ 0.249 µM) in assay [2] (setting [10]); 6.2 µg/mL (≈ 15.4 µM) in assay [3] (setting [11]); 0.02 µg/mL (≈ 0.0498 µM) in assay [4] (setting [12]); 0.05 µg/mL (≈ 0.125 µM) in assay [5] (setting [13]); 6.2 µg/mL (≈ 15.4 µM) in assay [6] (setting [14]). The minimal inhibitory concentration (MIC) in assay [7] (setting [15]) amounted to 3.1 µg/mL (≈ 7.72 µM); in assay [8] (setting [16]) it was 6.2 µg/mL (≈ 15.4 µM).
As for `Cc1c(N2CCC(CN)(C(F)(F)F)C2)c(F)cn2c(=O)c(C(=O)O)cc(C3CC3)c12` (stereo unspecified), the minimal inhibitory concentration (MIC) in assay [1] (setting [9]) was found to be 0.02 µg/mL (≈ 0.0468 µM); in assay [2] (setting [10]), 0.39 µg/mL (≈ 0.912 µM); in assay [3] (setting [11]), 6.2 µg/mL (≈ 14.5 µM); in assay [4] (setting [12]), 0.1 µg/mL (≈ 0.234 µM); in assay [5] (setting [13]), 0.2 µg/mL (≈ 0.468 µM); in assay [6] (setting [14]), 1.56 µg/mL (≈ 3.65 µM). Moreover, the MIC was found to be 0.39 µg/mL (≈ 0.912 µM) in assay [7] (setting [15]) and 25 µg/mL (≈ 58.5 µM) in assay [8] (setting [16]).
With `Cc1c(N2CC[C@@H](C)[C@@H](N)C2)c(F)cn2c(=O)c(C(=O)O)cc(C3CC3)c12`, the minimal inhibitory concentration (MIC) is 0.1 µg/mL (≈ 0.268 µM) in assay [1] (setting [9]); 0.78 µg/mL (≈ 2.09 µM) in assay [2] (setting [10]); 6.2 µg/mL (≈ 16.6 µM) in assay [3] (setting [11]); 0.39 µg/mL (≈ 1.04 µM) in assay [4] (setting [12]); 0.39 µg/mL (≈ 1.04 µM) in assay [5] (setting [13]); 1.56 µg/mL (≈ 4.18 µM) in assay [6] (setting [14]). The MIC in assay [7] (setting [15]) was found to be 3.1 µg/mL (≈ 8.3 µM); in assay [8] (setting [16]), 12.5 µg/mL (≈ 33.5 µM).
As to `Cc1c(N2CC[C@@H]3CNC[C@@H]32)c(F)cn2c(=O)c(C(=O)O)cc(C3CC3)c12`, the MIC worked out at 0.05 µg/mL (≈ 0.135 µM) in assay [1] (setting [9]); 0.2 µg/mL (≈ 0.538 µM) in assay [2] (setting [10]); 3.1 µg/mL (≈ 8.35 µM) in assay [3] (setting [11]); 0.1 µg/mL (≈ 0.269 µM) in assay [5] (setting [13]); 6.2 µg/mL (≈ 16.7 µM) in assay [7] (setting [15]).
As for `Cc1c(N2C[C@@H](N)[C@@H](C3CC3)C2)c(F)cn2c(=O)c(C(=O)O)cc(C3CC3)c12` (stereo in doubt), the minimal inhibitory concentration (MIC) in assay [1] worked out at 0.005 µg/mL (≈ 0.013 µM); in assay [2], 0.1 µg/mL (≈ 0.259 µM); in assay [4], 0.02 µg/mL (≈ 0.0519 µM); in assay [5], 0.05 µg/mL (≈ 0.13 µM); in assay [7], 0.39 µg/mL (≈ 1.01 µM); in assay [8] it was 12.5 µg/mL (≈ 32.4 µM).
Turning to `Cc1c(N2C[C@H](N)[C@H](C3CC3)C2)c(F)cn2c(=O)c(C(=O)O)cc(C3CC3)c12`, the MIC is 0.02 µg/mL (≈ 0.0519 µM) in assay [1] (setting [9]); 0.2 µg/mL (≈ 0.519 µM) in assay [2] (setting [10]); 1.56 µg/mL (≈ 4.05 µM) in assay [3] (setting [11]); 0.1 µg/mL (≈ 0.259 µM) in assay [4] (setting [12]); 0.1 µg/mL (≈ 0.259 µM) in assay [5] (setting [13]); 0.39 µg/mL (≈ 1.01 µM) in assay [6] (setting [14]). The MIC in assay [7] (setting [15]) amounted to 0.78 µg/mL (≈ 2.02 µM); in assay [8] (setting [16]) it was 12.5 µg/mL (≈ 32.4 µM).
`Cc1c(N2C[C@H](C)[C@@H](N)C2)c(F)cn2c(=O)c(C(=O)O)cc(C3CC3)c12`: the MIC in assay [1] (setting [9]) worked out at 0.05 µg/mL (≈ 0.139 µM); in assay [2] (setting [10]), 0.1 µg/mL (≈ 0.278 µM); in assay [3] (setting [11]), 0.78 µg/mL (≈ 2.17 µM); in assay [4] (setting [12]), 0.1 µg/mL (≈ 0.278 µM); in assay [5] (setting [13]), 0.2 µg/mL (≈ 0.556 µM); in assay [6] (setting [14]) it was 0.39 µg/mL (≈ 1.09 µM). For the same molecule, the results for the MIC in assay [7] (setting [15]) and in assay [8] (setting [16]) were 0.78 µg/mL (≈ 2.17 µM) and 3.1 µg/mL (≈ 8.63 µM), respectively.
Consider `Cc1c(N2C[C@H]3CCNC[C@@H]3C2)c(F)cn2c(=O)c(C(=O)O)cc(C3CC3)c12`, for which the MIC in assay [1] (setting [9]) was found to be 0.05 µg/mL (≈ 0.13 µM); in assay [2] (setting [10]) it was 0.2 µg/mL (≈ 0.519 µM); in assay [3] (setting [11]) it was 0.39 µg/mL (≈ 1.01 µM); in assay [4] (setting [12]), 0.05 µg/mL (≈ 0.13 µM); in assay [5] (setting [13]), 0.2 µg/mL (≈ 0.519 µM); in assay [6] (setting [14]) it was 0.39 µg/mL (≈ 1.01 µM). The MIC in assay [7] (setting [15]) and in assay [8] (setting [16]) was 6.2 µg/mL (≈ 16.1 µM) each time.
With `Cc1c(N2CC[C@H](NCC(F)(F)F)C2)c(F)cn2c(=O)c(C(=O)O)cc(C3CC3)c12`, the MIC in assay [1] (setting [9]) is 0.02 µg/mL (≈ 0.0468 µM); in assay [2] (setting [10]), 1.56 µg/mL (≈ 3.65 µM); in assay [3] (setting [11]) it was 3.1 µg/mL (≈ 7.25 µM); in assay [4] (setting [12]), 0.39 µg/mL (≈ 0.912 µM); in assay [5] (setting [13]), 0.39 µg/mL (≈ 0.912 µM); in assay [6] (setting [14]) it was 3.1 µg/mL (≈ 7.25 µM). Further, the results for the MIC in assay [7] (setting [15]) and in assay [8] (setting [16]) were 0.78 µg/mL (≈ 1.82 µM) and over 100 µg/mL, respectively.

These data come from ChEMBL document CHEMBL1132437, “Synthesis and antimicrobial activity of 4H-4-oxoquinolizine derivatives: consequences of structural modification at the C-8 position” (1999).
